Data as given in ChEMBL document CHEMBL3627671, “Novel derivatives of nitro-substituted salicylic acids: Synthesis, antimicrobial activity and cytotoxicity” (Bioorg Med Chem, 2015).
Converted amounts (≈) assume the structure as drawn.

How the values were obtained:
Pseudomonas aeruginosa [1] = test: Antibacterial activity against Pseudomonas aeruginosa CCM 1961 after 24 hrs by microdilution broth method; type: functional; conditions: CCM 1961, 24 h
In short: (§1)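 Mueller-Hinton broth microdilution (modified M07-A07), pH 7.4 (±0.2). Compounds dissolved in DMSO, tested at final 500 to 0.49 µmol/L. Inoculum in sterile water matched to 0.5 McFarland. Incubated in the dark, humid atmosphere, 35 °C, read at 24 and 48 h visually and at 540 nm. MIC taken as ≥95% growth reduction (IC95) versus control.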

[2] = test system: Trichophyton mentagrophytes; test: Antifungal activity against Trichophyton mentagrophytes 445 after 48 hrs by microdilution broth method; type: functional; conditions: Trichophyton mentagrophytes, 445, 48 h
[3] = test system: Mycobacterium tuberculosis; test: Antimycobacterial activity against Mycobacterium tuberculosis H37Rv 331/88 after 14 days; type: functional; conditions: H37Rv 331/88, 336 h
[4] = test system: Trichophyton mentagrophytes; test: Antifungal activity against Trichophyton mentagrophytes 445 after 24 hrs by microdilution broth method; type: functional; conditions: Trichophyton mentagrophytes, 445, 24 h
Aspergillus fumigatus [5] = test: Antifungal activity against Aspergillus fumigatus 231 after 48 hrs by microdilution broth method; type: functional; conditions: Aspergillus fumigatus, 231, 48 h
In short: (§2)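 CLSI M27-A3 broth microdilution in RPMI 1640 with glutamine, buffered to pH 7.0 with MOPS; DMSO diluent. Yeast inoculum 5 × 10^3 ± 0.2 CFU/mL. Moulds grown on Sabouraud agar 3–10 days before spore harvest, final inoculum 0.5-5 × 10^4 CFU/mL, checked in a Bürker chamber. Incubated dark, humid, 35 °C, read at 24 and 48 h visually and at 540 nm. MIC taken as ≥80% (yeasts) or ≥50% (filamentous) growth reduction versus control.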

[6] = Selectivity index, ratio of CI50 for human HepG2 cells to MIC100 for Mycobacterium tuberculosis H37Rv 331/88
Nakaseomyces glabratus [7] = test: Antifungal activity against Candida glabrata 20/I after 48 hrs by microdilution broth method; type: functional; in short: as §2
Escherichia coli [8] = test: Antibacterial activity against Escherichia coli CCM4517 after 24 hrs by microdilution broth method; type: functional; conditions: CCM4517, 24 h; in short: as §1
Staphylococcus aureus [9] = test: Antibacterial activity against Staphylococcus aureus CCM 4516/08 after 24 hrs by microdilution broth method; type: functional; conditions: CCM 4516/08, 24 h
HepG2 = test: Cytotoxicity against human HepG2 cells after 24 hrs […]; type: cell-based; conditions: HepG2, 24 h
Candida albicans [10] = test: Antifungal activity against Candida albicans ATCC 44859 after 48 hrs by microdilution broth method; type: functional; conditions: ATCC 44859, 48 h; in short: as §2
Candida tropicalis [11] = test: Antifungal activity against Candida tropicalis 156 after 24 hrs by microdilution broth method; type: functional; conditions: Candida tropicalis, 156, 24 h; in short: as §2
Candida albicans [12] = test: Antifungal activity against Candida albicans ATCC 44859 after 24 hrs by microdilution broth method; type: functional; conditions: ATCC 44859, 24 h; in short: as §2
[13] = test system: Staphylococcus epidermidis; test: Antibacterial activity against Staphylococcus epidermidis H 6966/08 after 48 hrs by microdilution broth method; type: functional; conditions: H 6966/08, 48 h; in short: as §1
Pichia kudriavzevii [14] = test: Antifungal activity against Candida krusei E28 after 24 hrs by microdilution broth method; type: functional; conditions: E28, 24 h; in short: as §2
Staphylococcus aureus [15] = test: Antibacterial activity against methicillin-resistant Staphylococcus aureus H 5996/08 after 24 hrs by microdilution broth method; type: functional; conditions: H 5996/08, 24 h
Lichtheimia corymbifera [16] = test: Antifungal activity against Absidia corymbifera 272 after 24 hrs by microdilution broth method; type: functional; conditions: Lichtheimia corymbifera, 272, 24 h; in short: as §2
Enterococcus sp. [17] = test: Antibacterial activity against Enterococcus sp. J 14365/08 after 48 hrs by microdilution broth method; type: functional; conditions: J 14365/08, 48 h; in short: as §1
Klebsiella pneumoniae [18] = test: Antibacterial activity against ESBL-positive Klebsiella pneumoniae J 14368/08 after 48 hrs by microdilution broth method; type: functional; conditions: J 14368/08, 48 h; in short: as §1
[19] = test system: Mycobacterium tuberculosis; test: Antimycobacterial activity against Mycobacterium tuberculosis H37Rv 331/88 after 21 days; type: functional; conditions: H37Rv 331/88, 504 h
Lichtheimia corymbifera [20] = test: Antifungal activity against Absidia corymbifera 272 after 48 hrs by microdilution broth method; type: functional; conditions: Lichtheimia corymbifera, 272, 48 h; in short: as §2
Mycobacterium avium [21] = test: Antimycobacterial activity against Mycobacterium avium 330/80 after 21 days; type: functional; conditions: 330/80, 504 h
Escherichia coli [22] = test: Antibacterial activity against Escherichia coli CCM4517 after 48 hrs by microdilution broth method; type: functional; conditions: CCM4517, 48 h; in short: as §1
Enterococcus sp. [23] = test: Antibacterial activity against Enterococcus sp. J 14365/08 after 24 hrs by microdilution broth method; type: functional; conditions: J 14365/08, 24 h; in short: as §1
Klebsiella pneumoniae [24] = test: Antibacterial activity against Klebsiella pneumoniae D 11750/08 after 48 hrs by microdilution broth method; type: functional; conditions: D 11750/08, 48 h; in short: as §1
[25] = test system: Staphylococcus epidermidis; test: Antibacterial activity against Staphylococcus epidermidis H 6966/08 after 24 hrs by microdilution broth method; type: functional; conditions: H 6966/08, 24 h; in short: as §1
Staphylococcus aureus [26] = test: Antibacterial activity against methicillin-resistant Staphylococcus aureus H 5996/08 after 48 hrs by microdilution broth method; type: functional; conditions: H 5996/08, 48 h
Mycobacterium kansasii [27] = test: Antimycobacterial activity against Mycobacterium kansasii 6509/96 after 7 days; type: functional; conditions: 6509/96, 168 h
In short: (§3)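 Šula's semisynthetic medium micromethod at 37 °C, read after 7, 14 and 21 days. The 1.0 McFarland suspension was diluted 10^-4. MIC determined. 6509/96 is a clinical isolate.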

Mycobacterium kansasii [28] = test: Antimycobacterial activity against Mycobacterium kansasii 235/80 after 21 days; type: functional; conditions: 235/80, 504 h; in short: as §3
Pichia kudriavzevii [29] = test: Antifungal activity against Candida krusei E28 after 48 hrs by microdilution broth method; type: functional; conditions: E28, 48 h; in short: as §2
Aspergillus fumigatus [30] = test: Antifungal activity against Aspergillus fumigatus 231 after 24 hrs by microdilution broth method; type: functional; conditions: Aspergillus fumigatus, 231, 24 h; in short: as §2
Mycobacterium kansasii [31] = test: Antimycobacterial activity against Mycobacterium kansasii 6509/96 after 14 days; type: functional; conditions: 6509/96, 336 h; in short: as §3
Trichosporon asahii [32] = test: Antifungal activity against Trichosporon asahii 1188 after 24 hrs by microdilution broth method; type: functional; conditions: Trichosporon asahii, 1188, 24 h; in short: as §2
Pseudomonas aeruginosa [33] = test: Antibacterial activity against Pseudomonas aeruginosa CCM 1961 after 48 hrs by microdilution broth method; type: functional; conditions: CCM 1961, 48 h; in short: as §1
Mycobacterium avium [34] = test: Antimycobacterial activity against Mycobacterium avium 330/80 after 14 days; type: functional; conditions: 330/80, 336 h
Klebsiella pneumoniae [35] = test: Antibacterial activity against Klebsiella pneumoniae D 11750/08 after 24 hrs by microdilution broth method; type: functional; conditions: D 11750/08, 24 h; in short: as §1
Staphylococcus aureus [36] = test: Antibacterial activity against Staphylococcus aureus CCM 4516/08 after 48 hrs by microdilution broth method; type: functional; conditions: CCM 4516/08, 48 h
Nakaseomyces glabratus [37] = test: Antifungal activity against Candida glabrata 20/I after 24 hrs by microdilution broth method; type: functional; in short: as §2
Trichosporon asahii [38] = test: Antifungal activity against Trichosporon asahii 1188 after 48 hrs by microdilution broth method; type: functional; conditions: Trichosporon asahii, 1188, 48 h; in short: as §2
Mycobacterium kansasii [39] = test: Antimycobacterial activity against Mycobacterium kansasii 235/80 after 14 days; type: functional; conditions: 235/80, 336 h; in short: as §3
Mycobacterium kansasii [40] = test: Antimycobacterial activity against Mycobacterium kansasii 235/80 after 7 days; type: functional; conditions: 235/80, 168 h; in short: as §3
Mycobacterium kansasii [41] = test: Antimycobacterial activity against Mycobacterium kansasii 6509/96 after 21 days; type: functional; conditions: 6509/96, 504 h; in short: as §3
Klebsiella pneumoniae [42] = test: Antibacterial activity against ESBL-positive Klebsiella pneumoniae J 14368/08 after 24 hrs by microdilution broth method; type: functional; conditions: J 14368/08, 24 h; in short: as §1
Candida tropicalis [43] = test: Antifungal activity against Candida tropicalis 156 after 48 hrs by microdilution broth method; type: functional; conditions: Candida tropicalis, 156, 48 h; in short: as §2

## O=C(Nc1cccc(C(F)(F)F)c1)c1cc([N+](=O)[O-])ccc1O
Pseudomonas aeruginosa [1]
  MIC: > 500 µM
[2]
  MIC: 500 µM (≈ 163 µg/mL)
[3]
  MIC: 8 µM (≈ 2.61 µg/mL)
[4]
  MIC: 500 µM (≈ 163 µg/mL)
Aspergillus fumigatus [5]
  MIC: 500 µM (≈ 163 µg/mL)
[6]
  Selectivity Index: 0.463
Nakaseomyces glabratus [7]
  MIC: > 500 µM
Escherichia coli [8]
  MIC: > 500 µM
Staphylococcus aureus [9]
  MIC: 31.2 µM (≈ 10.2 µg/mL)
HepG2
  IC50: 7.4 µM
Candida albicans [10]
  MIC: > 500 µM
Candida tropicalis [11]
  MIC: > 500 µM
Candida albicans [12]
  MIC: > 500 µM
[13]
  MIC: 31.2 µM (≈ 10.2 µg/mL)
Pichia kudriavzevii [14]
  MIC: > 500 µM
Staphylococcus aureus [15]
  MIC: 31.2 µM (≈ 10.2 µg/mL)
Lichtheimia corymbifera [16]
  MIC: 500 µM (≈ 163 µg/mL)
Enterococcus sp. [17]
  MIC: > 500 µM
Klebsiella pneumoniae [18]
  MIC: > 500 µM
[19]
  MIC: 16 µM (≈ 5.22 µg/mL)
Lichtheimia corymbifera [20]
  MIC: 500 µM (≈ 163 µg/mL)
Mycobacterium avium [21]
  MIC: 125 µM (≈ 40.8 µg/mL)
Escherichia coli [22]
  MIC: > 500 µM
Enterococcus sp. [23]
  MIC: > 500 µM
Klebsiella pneumoniae [24]
  MIC: > 500 µM
[25]
  MIC: 31.2 µM (≈ 10.2 µg/mL)
Staphylococcus aureus [26]
  MIC: 31.2 µM (≈ 10.2 µg/mL)
Mycobacterium kansasii [27]
  MIC: 32 µM (≈ 10.4 µg/mL)
Mycobacterium kansasii [28]
  MIC: 62.5 µM (≈ 20.4 µg/mL)
Pichia kudriavzevii [29]
  MIC: > 500 µM
Aspergillus fumigatus [30]
  MIC: 500 µM (≈ 163 µg/mL)
Mycobacterium kansasii [31]
  MIC: 62.5 µM (≈ 20.4 µg/mL)
Trichosporon asahii [32]
  MIC: 500 µM (≈ 163 µg/mL)
Pseudomonas aeruginosa [33]
  MIC: > 500 µM
Mycobacterium avium [34]
  MIC: 125 µM (≈ 40.8 µg/mL)
Klebsiella pneumoniae [35]
  MIC: > 500 µM
Staphylococcus aureus [36]
  MIC: 31.2 µM (≈ 10.2 µg/mL)
Nakaseomyces glabratus [37]
  MIC: > 500 µM
Trichosporon asahii [38]
  MIC: 500 µM (≈ 163 µg/mL)
Mycobacterium kansasii [39]
  MIC: 32 µM (≈ 10.4 µg/mL)
Mycobacterium kansasii [40]
  MIC: 16 µM (≈ 5.22 µg/mL)
Mycobacterium kansasii [41]
  MIC: 62.5 µM (≈ 20.4 µg/mL)
Klebsiella pneumoniae [42]
  MIC: > 500 µM
Candida tropicalis [43]
  MIC: > 500 µM

## O=C(Nc1cc(C(F)(F)F)cc(C(F)(F)F)c1)c1cccc([N+](=O)[O-])c1O
[3]
  MIC: 8 µM (≈ 3.15 µg/mL)
[6]
  Selectivity Index: 0.925
HepG2
  IC50: 7.4 µM
[19]
  MIC: 8 µM (≈ 3.15 µg/mL)
Mycobacterium avium [21]
  MIC: 125 µM (≈ 49.3 µg/mL)
Mycobacterium kansasii [27]
  MIC: 32 µM (≈ 12.6 µg/mL)
Mycobacterium kansasii [28]
  MIC: 32 µM (≈ 12.6 µg/mL)
Mycobacterium kansasii [31]
  MIC: 32 µM (≈ 12.6 µg/mL)
Mycobacterium avium [34]
  MIC: 125 µM (≈ 49.3 µg/mL)
Mycobacterium kansasii [39]
  MIC: 32 µM (≈ 12.6 µg/mL)
Mycobacterium kansasii [40]
  MIC: 16 µM (≈ 6.31 µg/mL)
Mycobacterium kansasii [41]
  MIC: 32 µM (≈ 12.6 µg/mL)
